{"source": "ChEMBL document CHEMBL3272112", "about": "“Cycloalkanones. 8. Hypocholesterolemic activity of long-chain ketones related to pentadecanone” (J Med Chem, 1976)", "key": {"Rattus norvegicus [1]": {"tested_on": "Rattus norvegicus", "test": "Toxicity in Sprague-Dawley rat assessed as effect on lipid level in liver at 10 mg/kg/day measured after 16 days (reference value: 100 +/- 13%)", "type": "organism-based", "conditions": "in vivo, 384 h"}, "Rattus norvegicus [2]": {"species_on_record": "Rattus norvegicus", "test": "Disruption of rat liver lysosomal membrane assessed as free acid phosphatase activity at 5 mg per gram of tissue measured after 1 hr (reference value: 100 +/- 16%)", "type": "functional, tissue-based", "method_in_brief": "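10% rat liver homogenate incubated with Hanke's buffer pH 7.2 and drug suspension in 1% CMC in a shaker at 37°C; aliquot removed after 1 hr and percent free (unbound) acid phosphatase activity determined as an index of lysosomal membrane rupture.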"}, "Rattus norvegicus [3]": {"tested_on": "Rattus norvegicus", "test": "Hypocholesterolemic activity in Sprague-Dawley rat assessed as serum cholesterol level at 5 mg/kg/day, po administered via intubation measured on day 10 by Liebermann-Burchard method relative to control", "type": "functional", "method_in_brief": "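Male Sprague-Dawley rats given compound homogenized in 1% CMC once daily at 11:00 a.m. by oral intubation needle (0.2 cc), doses calculated on weekly body weights; tail-vein blood drawn 24 h after last dose; nonhemolyzed serum (30 μ) assayed by modified Liebermann-Burchard method; N = 8; % of control, mean ± SD; Student's t test.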"}, "Rattus norvegicus [4]": {"species_on_record": "Rattus norvegicus", "test": "Disruption of rat liver cell membrane assessed as unlysed cells at 5 mg per gram of tissue measured at 4 hrs (reference value: 17 +/- 4%)", "type": "functional", "method_in_brief": "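Rat liver 10% homogenate in 0.25 M sucrose + 0.001 M EDTA, pH 7.2, incubated at 37°C with Hanke's buffer pH 7.2 and drug suspended in 1% CMC (dose as mg drug per g wet liver); turbidity read as absorbance at 660 nm over 0–4 hr, falling absorbance taken as lysis; expressed as % unlysed cells; vehicle 1% CMC control.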"}}, "data": [{"smiles": "CCCCCCCCCCCCCCC(C)=O", "values": [{"measurement": "Activity", "setting": "Rattus norvegicus [1]", "result": 101, "unit": "%"}, {"measurement": "Activity", "setting": "Rattus norvegicus [2]", "result": 85, "unit": "%"}, {"measurement": "Activity", "setting": "Rattus norvegicus [3]", "result": 78, "unit": "%"}, {"measurement": "Activity", "setting": "Rattus norvegicus [4]", "result": 17, "unit": "%"}]}]}
